# Scp-1 inhibitor: Scp-1 phosphatase inhibitors, primary screen, biochemical, colorimetric, uHTS | Recombinant Scp1, phosphopeptide, malachite green phosphate absorbance | Carboxy-terminal domain RNA polymerase II polypeptide A small phosphatase 1 (Homo … | 0.88% of 340,000 active | inhibition, % at 20 µM;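 active = inhibition above about 50% at 20 µM, limit read from the data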;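 note: plate controls were DMSO wells with enzyme for no effect and wells lacking enzyme for full effect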
# Target sequence (Q9GZU7 76-261 limits assumed): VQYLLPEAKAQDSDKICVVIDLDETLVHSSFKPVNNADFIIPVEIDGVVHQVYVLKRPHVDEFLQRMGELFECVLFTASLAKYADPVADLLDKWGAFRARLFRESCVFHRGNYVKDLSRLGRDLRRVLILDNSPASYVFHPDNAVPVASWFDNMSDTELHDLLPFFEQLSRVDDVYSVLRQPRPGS
#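 System: SCP-1 catalytic domain; Reagent: Phospho 17-mer peptide substrate; Doses: one concentration, 20 µM, with 1.0% DMSO; Incubation: 45 min room-temperature reaction, 5 min colour, 30 min stabiliser; Signal: Phosphate-binding colour reagent, absorbance read at 630 nm.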
# DNMT1 block: human DNMT1 methyltransferase inhibitors, primary screen, biochemical, molecular beacon, fluorescence, HinP1I cleavage, uHTS; DNA (cytosine-5)-methyltransferase 1 (Homo sapiens), P26358; inhibition (reported as % activation of signal), % at 10 µM; 0.83% of 360,000 active; in the data active = inhibition above about 50%
# STEP inh: STEP phosphatase inhibitors, primary screen, biochemical, fluorescence intensity, uHTS; AID 588621, 2011; Tyrosine-protein phosphatase non-receptor type 5 (Homo sapiens), P54829; recombinant STEP, OMFP fluorogenic substrate; inhibition, % at 20 µM; 0.25% of 360,000 active;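 active = inhibition at 20 µM, scaled per plate between control wells, above about 37%, limit read from the data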;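 note: 0% = DMSO with enzyme and substrate and 100% = substrate only without enzyme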
#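 Test system: STEP tyrosine phosphatase / Reagent: OMFP at 25 µM / Doses: 20 µM, 1% DMSO / Read-out: percent inhibition scaled to no-enzyme and uninhibited-enzyme controls, plate-pattern corrected / Detection: FITC-channel fluorescence of OMFP product / Medium: Bis-Tris buffer pH 6.0, 2.5 mM DTT, 0.005% Tween 20 / Schedule: 20 min at room temperature, dark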
# NadD block: inhibitors of S. aureus NadD, primary screen, biochemical, colorimetric, uHTS. Nicotinate-nucleotide adenylyltransferase NadD (Staphylococcus aureus N315). purified NadD enzyme, colorimetric absorbance read-out. inhibition, % at 20 µM. 0.78% of 360,000 active. AID 602399, 2012; in the data active = inhibition above about 26%
# LMPTP inh: LMPTP phosphatase inhibitors, primary screen, biochemical, fluorescence intensity, uHTS | Low molecular weight phosphotyrosine protein phosphatase (Homo sapiens), P24666 | recombinant LMPTP-A, OMFP fluorogenic substrate | inhibition, % at 20 µM | 0.22% of 360,000 active | AID 651560, 2012;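 active = compounds that cut the enzyme signal by at least half of the control window in the single-dose screen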;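 note: plate controls were DMSO wells with enzyme plus substrate for no effect and substrate without enzyme for full effect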
# Target sequence (P24666 whole entry, looked up): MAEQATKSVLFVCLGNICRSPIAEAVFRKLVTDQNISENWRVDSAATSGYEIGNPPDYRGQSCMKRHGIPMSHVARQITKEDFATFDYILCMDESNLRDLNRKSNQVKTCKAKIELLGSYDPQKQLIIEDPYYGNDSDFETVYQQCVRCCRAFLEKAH
#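 Test system – LMPTP-A phosphatase enzyme · Quantity – 0.625 nM LMPTP-A final · Reagent – OMFP substrate, 400 µM final · Dosing – one test concentration per compound, 20 µM, with 3% DMSO overall · Timing – 50 min enzyme reaction at room temperature, protected from light · Detection – fluorescence intensity · Controls – substrate-only low control, DMSO enzyme-plus-substrate high control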
# SUMO1-SIM PPI: modulators of SUMO1 protein-protein interactions, primary screen, biochemical, uHTS; Small ubiquitin-related modifier 1 (Homo sapiens), P63165; SUMO1 binding to a labelled peptide, TR-FRET, 1 h; inhibition, % at 20 µM; 0.33% of 360,000 active; AID 602429, 2012; in the data active = inhibition above about 37%
# Target sequence (P63165 whole entry, looked up): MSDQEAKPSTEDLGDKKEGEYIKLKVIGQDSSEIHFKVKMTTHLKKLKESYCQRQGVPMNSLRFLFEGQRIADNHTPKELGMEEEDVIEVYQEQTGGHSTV
# NadD conf: inhibitors of S. aureus NadD, confirmation, biochemical, colorimetric, single concentration. purified S. aureus NadD, colorimetric enzyme assay. inhibition, % at 20 µM. shares compounds with NadD block. 13% of 2,000 active; in the data active = inhibition mostly above about 42%, no sharp cut-off; inactive = mostly below about 42%
# * = called active by the depositor; · = no result shown; ! = a repeat was not active. Shown are actives, neighbours in structure and some others; about 2.3% of the full set was active somewhere.
SMILES,Scp-1 inhibitor,DNMT1 block,STEP inh,NadD block,LMPTP inh,SUMO1-SIM PPI,NadD conf
O=C(NCC1CCCO1)c1ccc2c(=O)n(-c3ccccc3)c(=S)[nH]c2c1 (configuration not stated),-9,-1,2,1,-1,0,·
Cc1ccc(S(=O)(=O)Nc2ccc(Nc3nccn4c(-c5ccc6ccccc6c5)cnc34)cc2)cc1,·,-20,-2,41*,2,-1,53*
Cc1cc(C)c2nc(SCC(=O)Nc3ccc(S(=O)(=O)N4CCCC4)cc3)c(C)cc2c1,9,2,0,36*,1,-3,9
Cc1ccc(NC(=O)COC(=O)CCc2nc3ccccc3c(=O)[nH]2)cc1Cl,-1,0,-1,-8,-1,2,·
COc1ccc(CCNC(=O)C2CCN(C(=O)c3ccc([N+](=O)[O-])cc3)CC2)cc1,-4,0,-3,-2,0,-18,·
CCCCCCc1cc2cc(/C(N)=N/NC(=O)c3ccncc3)c(=O)oc2cc1O,3,14,-6,61*,-1,-4,8
O=C(C[C@H]1C[C@H](C(=O)N2CCCCC2)[C@@]2(CCc3ccccc3)c3[nH]c4ccc(Cl)cc4c3CCN2C1=O)NCCc1ccccn1,7,-24,0,5,0,2,·
COc1ccc(C)cc1-n1c(SCC(=O)Nc2cc(C)on2)nc2sc(C)c(C)c2c1=O,-13,-4,2,36*,4,0,35
COc1ccccc1NC(=O)c1c(Nc2ccccc2C)sc(C(=O)Nc2cccc(Cl)c2)c1N,-10,-22,-2,35*,5,1,47*
O=C(NNc1nc2ccc(Cl)cc2s1)c1cc(-c2cccs2)nc2ccccc12,7,22,2,44*,3,1,48*
Cc1cc(C)c(C)c(S(=O)(=O)N2CCN(c3ccccn3)CC2)c1C,8,0,0,-5,4,8,·
O=C(Nc1ccc(S(=O)(=O)N2CCCC2)cc1)c1cc(F)c(F)cc1Cl,0,0,2,-6,-1,3,·
Cc1ccc(-c2c(C(=O)Nc3ccccc3C)c(C)[nH]c(=S)c2C#N)o1,-1,22,3,31*,3,11,3
O=C(Cc1cccc2ccccc12)NN1C(=O)CSC1=S,-9,-9,1,-3,-2,11,·
C=CCN(CC=C)S(=O)(=O)c1ccc(NC(=S)NC(=O)/C=C/c2cccc3ccccc23)cc1,-8,-3,4,31*,2,-3,4
COCCNC(=O)C(=O)NNC(=O)CCc1ccccc1,-5,-4,1,-6,0,2,·
Cc1cc(NC(=O)COC(=O)COc2ccc3c4c(c(=O)oc3c2)CCC4)no1,-1,0,-1,-4,0,-2,·
Cc1cc(-c2csc(N)n2)c(C)n1Cc1ccco1,6,-13,-2,31*,9,7,2
O=C(COc1cccc2ccccc12)N/N=C/c1ccc(Sc2nc3ccccc3s2)o1,-8,-4,1,36*,2,-3,27
Cc1cccc(C)c1NC(=O)COC(=O)CN1C(=O)C2CCCCC2C1=O (configuration not stated),-4,1,-3,-5,0,-3,·
CCCCC1(C)OC(=O)C(=Cc2ccc(SC)cc2)C(=O)O1 (configuration not stated),3,6,-1,2,0,4,·
O=C(N[C@H]1C/C=C\C[C@@H](CC(=O)N(CCO)Cc2ccccc2)C(=O)N[C@H](Cc2c[nH]c3ccccc23)COC1=O)OCC1c2ccccc2-c2ccccc21,-8,-8,-1,36*,3,5,25
CCOc1ccc(C(=O)Nc2cc(NC(=O)c3ccc(OCC)c(Cl)c3)cc(C(=O)O)c2)cc1Cl,27,-18,-4,30*,2,32,13
CC1CCCCN1CC(O)COCc1ccc(Cl)cc1 (configuration not stated),-6,-12,-3,-2,-1,3,·
Cc1sc2nc(COC(=O)c3cccc(S(=O)(=O)N(C)c4ccccc4)c3)[nH]c(=O)c2c1C,-7,2,-1,37*,3,9,4
SMILES,Scp-1 inhibitor,DNMT1 block,STEP inh,NadD block,LMPTP inh,SUMO1-SIM PPI,NadD conf
CCOc1ccc(N=Nc2c(=O)[nH]n3c(=O)c4c([nH]c23)CCCC4)cc1,11,-6,5,32*,9,-26,24
CCOC(=O)N1CCN(C(=O)c2ccc3c(c2)N(Cc2cc(C)ccc2C)C(=O)c2ccccc2S3=O)CC1 (configuration not stated),-5,-1,0,1,0,-2,·
N#Cc1ccc(NC(=O)Nc2ccc(Oc3ccc(NC(=O)Nc4ccc(C#N)cc4)cc3)cc2)cc1,-14,-26,-4,28*,4,9,-2
Nc1ccccc1C(=O)/C=C/c1ccc2c(c1)OCO2,-6,7,0,-4,2,-21,·
CCCCC1=CC2=CC(=O)C(C)(OC(=O)C3CCCC3)C(=O)C2=CO1 (configuration not stated),4,14,-3,53*,0,6,29
Cc1cnc(CNC(=O)c2ccc3sc([C@H]4C[C@H](O)[C@@H](CO)O4)nc3c2)cn1,·,4,-1,0,-2,-3,·
Cc1cc(C)c2nc(NNC(=O)c3cc(-c4cccs4)nc4ccccc34)sc2c1,0,6,0,51*,2,-5,2
CCn1cc(/C=N/NC(=O)c2cc3c(ccc4ccccc43)o2)c2ccccc21,1,-6,9,36*,1,2,48*
CC(Sc1nc2ccc(Br)cc2[nH]1)C(=O)O (configuration not stated),-6,5,1,-2,-1,3,·
COc1cc2ccccc2cc1C(=O)N1CCc2ccccc21,-6,3,1,-4,2,2,·
COc1ccc(-c2nnc(Nc3nc4c(OC)cccc4s3)o2)cc1,23,-1,0,31*,12,9,48
COc1ccc(OC)c(S(=O)(=O)CC(=O)c2cc3ccc(OC)cc3oc2=O)c1,12,-1,-1,36*,4,-13,27
Cc1ccc(S(=O)(=O)N2CCC(C(=O)Nc3ccc(S(=O)(=O)N4CCCC4)cc3)CC2)cc1C,-6,-10,0,3,0,4,·

# Compound activity: PubChem, Sanford-Burnham Center for Chemical Genomics
